The nature of experiment [1]: Inhibition of [3H]epibatidine binding at the alpha beta nicotinic AChR in male rat cerebral cortex. Format: tissue-based.
Experiment [2] is filed under the species Mus musculus. The experiment can be described thus: Compound was tested for inhibition of antinociceptive effect of nicotine in mice by hotplate assay; NA=Inactive. In kind it is functional, organism-based. A digest of the protocol:
(§1)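 Antagonism was tested in male ICR mice given test agent sc, measuring blockade of nicotine-induced antinociception in tail-flick or hot-plate tests. Potency is expressed as AD50 in mg/kg with confidence limits.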

The species entered for experiment [3] is Mus musculus. Briefly: Compound was tested for inhibition of antinociceptive effect of nicotine in mice by tail-flick assay; NA=Inactive. In kind it is functional, organism-based. A digest of the protocol: as §1
In general terms: In hot-plate and tail-flick tests a longer latency is read as antinociception.

Experiment [4] deals with Mus musculus. The experiment can be described thus: Compound at 10 mg/Kg was tested for antinociception in mice by hotplate assay. Format: functional. The essentials:
(§2)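 Male ICR mice were given test agent and assessed for antinociception by tail-flick or hot-plate. Results are expressed as ED50 in mg/kg with confidence limits, or as percent effect at a single stated mg/kg dose.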

Experiment [5] deals with Mus musculus. Briefly: Compound at 10 mg/Kg was tested for antinociception in mice by tail-flick assay. In kind it is functional. The essentials: as §2
The test system of experiment [6] is Mus musculus. The experiment can be described thus: Compound at 10 mg/Kg was tested for hypothermia in mice. Format: functional. The essentials: (§3)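 Male ICR mice were dosed and body temperature or locomotor activity was recorded. Values are ED50 in mg/kg with confidence limits, or the effect (change in °C for temperature) at a single stated mg/kg dose.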
Experiment [7] is filed under the species Mus musculus. The experiment can be described thus: Compound was tested to block the antinociceptive effect of nicotine in mice by hotplate assay. Format: functional. The essentials: as §1
For experiment [8], the species on record is Mus musculus. The experiment can be described thus: Compound was tested to block the antinociceptive effect of nicotine in mice by tail-flick assay. In kind it is functional. The essentials:
as §1

Experiment [9] concerns Mus musculus. The experiment can be described thus: Compound at 15 mg/Kg was tested for antinociception in mice by hotplate assay. In kind it is functional. A digest of the protocol:
as §2

The subject of experiment [10] is Mus musculus. The experiment can be described thus: Compound at 15 mg/Kg was tested for antinociception in mice by tail-flick assay. Format: functional. The essentials:
as §2

The species entered for experiment [11] is Mus musculus. Briefly: Effective dose for hypomotility in mice was determined. Format: functional. A digest of the protocol:
as §3

Experiment [12] is filed under the species Mus musculus. Briefly: Effective dose for antinociception in mice was determined by hotplate assay.
For experiment [13], the species on record is Mus musculus. Briefly: Effective dose for antinociception in mice was determined by tail-flick assay.
For experiment [14], the species on record is Mus musculus. Briefly: Effective dose for hypothermia in mice was determined.

pKi: −log10 of the molar value. Calls of active or inactive are those of the source. The rule behind the calls is not given here.

In general, pKi refers to the Ki on a negative log10 scale, so that one unit is a factor of ten. High values mean a small Ki, low ones a large Ki. Turning to `Fc1ccc(C2CC3CCC2N3)cn1` (configuration not stated), the negative-log Ki (pKi) in experiment [1] was 10.57.

With `Nc1ncc(C2CC3CCC2N3)cc1-c1ccccc1` (configuration not stated), the AD50 result in the experiment listed under Mus musculus [2] and in the experiment filed under Mus musculus [3] was “inactive” in each case. Also, the Effect worked out at 15% in the experiment with Mus musculus [4] and 2% with Mus musculus [5]. Also, the Temperature in the experiment on Mus musculus [6] was -0.5 °C. This molecule had a pKi in experiment [1] of 9.48.

Usually ED50 stands for the dose at which the effect has come halfway, by size or by number of responders. A lower ED50 goes with greater potency. Turning to `Fc1ncc(C2CC3CCC2N3)cc1-c1ccccc1` (racemic), the AD50 in the experiment filed under Mus musculus [7] amounted to 1.2 mg/kg; in the experiment listed under Mus musculus [8] it was 0.5 mg/kg. For the same molecule, the Effect turned out to be 4% in the experiment on Mus musculus [9] and 3% with Mus musculus [10]. Also, it took a dose of 4.7 mg/kg to reach the 50% effect level in the experiment filed under Mus musculus [11] (ED50). In the experiment on Mus musculus [6], this molecule gave a Temperature of -0.5 °C.

In experiment [1], `Clc1ncc(C2CC3CCC2N3)cc1-c1ccccc1` (configuration not stated) had a pKi of 10.68.

For `Fc1ncc(C2CC3CCC2N3)cc1-c1ccccc1` (single isomer, unassigned; (+)), the AD50 in the experiment filed under Mus musculus [7] came out at 2.4 mg/kg; in the experiment filed under Mus musculus [8], 1 mg/kg. Besides, the Effect was determined as 8% in the experiment with Mus musculus [9] and 7% in the experiment on Mus musculus [10]. Besides, the Temperature in the experiment on Mus musculus [6] was -0.4 °C. In experiment [1], this molecule showed a pKi of 9.62.

The molecule `CN(C)c1ncc(C2CC3CCC2N3)cc1-c1ccccc1` (configuration not stated) showed a pKi in experiment [1] of 7.24.

`Nc1ccc(C2CC3CCC2N3)cn1` (configuration not stated) showed a pKi in experiment [1] of 8.89.

For `Fc1ncc(C2CC3CCC2N3)cc1-c1ccccc1` (stereo in doubt; (-)-5a), the AD50 in the experiment listed under Mus musculus [7] is 0.7 mg/kg; in the experiment listed under Mus musculus [8] it was 0.08 mg/kg. Besides, the Effect in the experiment with Mus musculus [9] was found to be 10%; in the experiment on Mus musculus [10], 5%. Moreover, the Temperature in the experiment with Mus musculus [6] was -0.8 °C. Further, the pKi in experiment [1] was 9.59.

As to `CN1CCC[C@H]1c1cccnc1` [NICOTINE], the ED50 worked out at 0.004 mg/kg in the experiment filed under Mus musculus [12], 0.006 mg/kg in the experiment listed under Mus musculus [13], 0.5 mg/kg in the experiment filed under Mus musculus [11] and 0.004 mg/kg in the experiment filed under Mus musculus [14].

Source of the values: ChEMBL document CHEMBL1134279, “Synthesis, nicotinic acetylcholine receptor binding, and antinociceptive properties of 2-exo-2-(2'-substituted-3'-phenyl-5'-pyridinyl)-7-azabicyclo[2.2.1]heptanes. Novel nicotinic antagonist” (J Med Chem, 2001).
